Results collected from several papers.
Target: Serine/threonine-protein kinase D2 (PRKD2, Homo sapiens, UniProt Q9BZL6)
One construct used (Q9BZL6 1-878): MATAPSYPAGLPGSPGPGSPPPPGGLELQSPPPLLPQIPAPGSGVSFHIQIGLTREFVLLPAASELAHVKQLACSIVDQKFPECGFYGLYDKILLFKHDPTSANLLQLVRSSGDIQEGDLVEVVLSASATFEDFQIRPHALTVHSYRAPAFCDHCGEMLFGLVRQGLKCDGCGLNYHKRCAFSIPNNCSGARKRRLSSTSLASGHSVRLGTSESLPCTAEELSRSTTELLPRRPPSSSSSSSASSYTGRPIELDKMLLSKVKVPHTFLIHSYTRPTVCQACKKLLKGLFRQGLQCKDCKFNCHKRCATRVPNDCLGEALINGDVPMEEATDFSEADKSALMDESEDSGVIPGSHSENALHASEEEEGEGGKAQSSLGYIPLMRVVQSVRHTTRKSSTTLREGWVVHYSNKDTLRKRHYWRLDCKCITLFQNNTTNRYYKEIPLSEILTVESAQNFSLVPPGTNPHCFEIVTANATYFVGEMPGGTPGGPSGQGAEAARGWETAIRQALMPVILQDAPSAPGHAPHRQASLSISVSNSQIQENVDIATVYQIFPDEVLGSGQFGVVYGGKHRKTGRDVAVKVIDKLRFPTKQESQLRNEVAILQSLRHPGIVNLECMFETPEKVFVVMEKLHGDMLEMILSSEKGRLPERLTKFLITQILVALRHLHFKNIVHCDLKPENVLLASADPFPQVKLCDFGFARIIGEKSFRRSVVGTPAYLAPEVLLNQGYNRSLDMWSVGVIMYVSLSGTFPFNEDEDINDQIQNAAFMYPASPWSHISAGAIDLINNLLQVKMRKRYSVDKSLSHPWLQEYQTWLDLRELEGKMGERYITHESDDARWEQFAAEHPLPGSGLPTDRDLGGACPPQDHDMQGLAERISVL

SMILES | effect on | method | concentration | remaining binding
N[C@@H]1CCN(c2nccc(-c3cnn4ncccc34)n2)C1 | binding | – | 1 µM | 94%
COc1ncc2cc3ccccc3nc2c1C#N | cell-free assay | competition with immobilised ligand | 5 µM | 93%
CN(C)c1ncc(F)c(-c2cnn3ncccc23)n1 | binding | – | 1 µM | 87%
COc1ccc2cc(OCC3(C(=O)O)CN(C(=O)c4ccc(F)cc4)C3)ccc2c1 | cell-free assay | competition with immobilised ligand | 1 µM | 93%
CN(C)c1nccc(-c2cnn3ncccc23)n1 | binding | – | 1 µM | 89%
O=C(NCCCN1CCOCC1)c1ccc(Nc2nccc(-c3cc4ccccc4s3)n2)cc1 | binding | competition with immobilised ligand | 1 µM | 36%
CC(=O)N1CCC(c2ccc(C(=O)NC(=N)N)cc2C(F)(F)F)CC1 | cell-free assay | competition with immobilised ligand | 1 µM | 100%
CN(c1nccc(-c2cnn3ncccc23)n1)C1CC1 | binding | – | 1 µM | 99%
COc1cnc(Nc2cccc(S(N)(=O)=O)c2)nc1N1CCN(c2ccccc2)CC1 | binding | competition with immobilised ligand | 1 µM | 98%
Cn1cc(Cl)c2c(Oc3c(F)cc(Nc4cc(Cl)nc(N)n4)cc3F)ccnc21 | cell-free assay | competition with immobilised ligand | 0.1 µM | 91%
O=C(c1ccc(Nc2ncc(Cl)c(-c3cc4ccccc4s3)n2)cc1)N1CCC(N2CCCC2)CC1 | binding | competition with immobilised ligand | 1 µM | 21%
COc1ccnn2ncc(-c3ccnc(N(C)C)n3)c12 | binding | – | 1 µM | 92%
c1cncc(-c2cccc(Nc3nccc(NC4CCCCC4)n3)c2)c1 | binding | competition with immobilised ligand | 10 µM | 19%
F[C@@H]1CCN(c2nccc(-c3cnn4ncccc34)n2)C1 | binding | – | 1 µM | 100%
CCCCN(CCCC)C(=O)CN1C[C@@H](c2cc(OC)c3c(c2)OCO3)[C@H](C(=O)O)[C@H]1CC(C)(C)CCC | cell-free assay | competition with immobilised ligand | 1 µM | 90.6%
CCN1CCN(Cc2ccc(C(=O)Nc3ccc(C)c(Oc4ccc5c(c4)CC(=O)N5)c3)cc2C(F)(F)F)CC1 | binding | competition with immobilised ligand | 1 µM | 95%
N#Cc1ccc(Nc2ccc3[nH]c(=O)[nH]c3c2)c(Cl)c1 | cell-free assay | competition with immobilised ligand | 1 µM | 100%
C[C@@H]1CCN(c2nccc(-c3cnn4ncccc34)n2)C1 | binding | – | 1 µM | 83%
CNCc1ccccc1-c1csc([C@H](C)Nc2nc(C)nc3cc(OC)c(OC)cc23)c1 | cell-free assay | competition with immobilised ligand | 1 µM | 99%
O=C(Nc1c[nH]nc1C(=O)NC1CCNCC1)c1cc(F)cc(F)c1 | binding | competition with immobilised ligand | 1 µM | 100%
O=C(c1ccc(Nc2nccc(-c3cc4ccccc4s3)n2)cc1)N1CCC(N2CCCC2)CC1 | binding | competition with immobilised ligand | 1 µM | 48%
Cc1nc(N2CC[C@@H](O)C2)ncc1-c1cc(C(F)(F)F)cc2[nH]ncc12 | binding | competition with immobilised ligand | 1 µM | 79%
